Measurements published in ChEMBL document CHEMBL2401619, “Novel small molecule inhibitors targeting the "switch region" of bacterial RNAP: structure-based optimization of a virtual screening hit” (Eur J Med Chem, 2013).
Values after ≈ are worked out from the molar mass of the structure shown.

Legend:
Escherichia coli [1] = assay: Antibacterial activity against Escherichia coli expressing ToLC mutant assessed as growth inhibiiton after 18 hrs; assay type: functional
In short: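 E. coli TolC (efflux-defective) in LB, start OD600 0.03, compounds predissolved in DMSO (max 1% final); serial dilutions, final 0.02–100 µg/mL, each concentration in duplicate. OD read at compound addition and after 18 h at 37 °C, 50 rpm. MIC = lowest concentration with no detectable growth; mean of two independent runs (three if MIC < 10 µg/mL).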

[2] = Antibacterial activity against Bacillus subtilis subsp. subtilis assessed as growth inhibiiton after 18 hrs; assay type: functional
In short: (§1)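 Broth dilution in LB, start OD600 0.03, compounds predissolved in DMSO (max 1% final), serial dilutions 0.02–100 µg/mL tested in duplicate. Incubation 18 h, 37 °C, 50 rpm (200 rpm for PAO1). OD read at start and after incubation. MIC is the lowest concentration with no detectable growth. Values are means of two independent runs, three if MIC <10 µg/mL.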

Staphylococcus aureus = assay: Antibacterial activity against Staphylococcus aureus subsp. aureus Newman assessed as growth inhibiiton after 18 hrs; assay type: functional; in short: as §1
Escherichia coli [3] = assay: Antibacterial activity against Escherichia coli K-12 assessed as growth inhibiiton after 18 hrs; assay type: functional; settings: K-12, 18 h; in short: as §1
[4] = Inhibition of Escherichia coli RNAP assessed as incorporation of [5,6-3H]UTP preincubated for 10 mins followed by DNA template and ATP, CTP, GTP, UTP, [5,6-3H]UTP addition measured after 10 mins by scintillation counting analysis
In short: (§2)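 Purchased E. coli RNAP holoenzyme (1 unit, 0.5 µg) with 40 mM Tris-HCl pH 7.5, 150 mM KCl, 10 mM MgCl2, 10 mM DTT, 0.1% CHAPS, RNase inhibitor and compound in 2% DMSO final, preincubated 10 min at 25 °C. Reaction started with religated pcDNA3.1 template (3500 ng), 400 µM ATP/CTP/GTP, 100 µM UTP and 60 nCi [3H]-UTP, then run 10 min at 37 °C. TCA-precipitated RNA counted by scintillation and compared with DMSO controls.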

Pseudomonas aeruginosa = assay: Antibacterial activity against Pseudomonas aeruginosa PAO1 assessed as growth inhibiiton after 18 hrs; assay type: functional; settings: PAO1, 18 h; in short: as §1
Escherichia coli [5] = assay: Inhibition of Escherichia coli RNAP assessed as incorporation of [5,6-3H]UTP at 100 uM preincubated for 10 mins followed by DNA template and ATP, CTP, GTP, UTP, [5,6-3H]UTP addition measured after 10 mins by scintillation counting analysis relative to control; in short: as §2
Escherichia coli [6] = assay: Inhibition of Escherichia coli RNAP assessed as incorporation of [5,6-3H]UTP at 25 uM preincubated for 10 mins followed by DNA template and ATP, CTP, GTP, UTP, [5,6-3H]UTP addition measured after 10 mins by scintillation counting analysis relative to control; in short: as §2
Escherichia coli [7] = assay: Inhibition of RNAP in Escherichia coli expressing ToLC mutant assessed as reduction of RNA level at 100 uM after 40 mins by whole cell assay in presence of [3H]-uridine relative to control
In short: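 E. coli TolC grown in LB. 3H-uridine (1 µCi/mL) added in log phase, 3 min before compound (100 µM, 0.5% DMSO). 300 µL culture harvested 40 min later and precipitated with 2 volumes of 10% TCA for 45 min at 4 °C. Precipitate collected on glass-fibre filters and radioactivity counted.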

Escherichia coli [8] = assay: Inhibition of Escherichia coli RNAP assessed as incorporation of [5,6-3H]UTP at 50 uM preincubated for 10 mins followed by DNA template and ATP, CTP, GTP, UTP, [5,6-3H]UTP addition measured after 10 mins by scintillation counting analysis relative to control; in short: as §2

Compound	MIC (Escherichia coli [1])	MIC [2]	MIC (Staphylococcus aureus)	MIC (Escherichia coli [3])	IC50 [4]	MIC (Pseudomonas aeruginosa)	inhibition (Escherichia coli [5])	inhibition (Escherichia coli [6])	inhibition (Escherichia coli [7])	pIC50 [4]	inhibition (Escherichia coli [8])
CO[C@H]1/C=C/O[C@@]2(C)Oc3c(C)c(O)c4c(O)c(c(/C=N/N5CCN(C)CC5)c(O)c4c3C2=O)NC(=O)/C(C)=C\C=C\[C@H](C)[C@H](O)[C@@H](C)[C@@H](O)[C@@H](C)[C@H](OC(C)=O)[C@@H]1C [RIFAMPIN]	5 µg/mL (≈ 6.08 µM)	4.8 µg/mL (≈ 5.83 µM)	0.02 µg/mL (≈ 0.0243 µM)	7 µg/mL (≈ 8.51 µM)	0.03 µM	13 µg/mL (≈ 15.8 µM)					
CCCC/C(C)=C/C=C(\C)C(=O)c1c(O)cc([C@H](C)CC/C=C/NC(=O)OC)oc1=O [MYXOPYRONIN B]	0.8 µg/mL (≈ 1.85 µM)	0.9 µg/mL (≈ 2.09 µM)	0.5 µg/mL (≈ 1.16 µM)	> 25 µg/mL	0.35 µM	> 25 µg/mL					
O=C(O)c1sc(-c2ccc(Cl)c(Cl)c2)cc1NC(=O)N(Cc1ccccc1)Cc1ccccc1	> 25 µg/mL	> 25 µg/mL	3 µg/mL (≈ 5.87 µM)	> 25 µg/mL	6 µM	> 25 µg/mL					
CCCCCNC(=O)Nc1cc(-c2ccc(Cl)c(Cl)c2)sc1C(=O)O	10 µg/mL (≈ 24.9 µM)	8 µg/mL (≈ 19.9 µM)	> 25 µg/mL	> 25 µg/mL	35 µM	> 25 µg/mL					
CCCN(Cc1ccccc1)C(=O)Nc1cc(-c2ccc(Cl)c(Cl)c2)sc1C(=O)O	> 25 µg/mL				14 µM						
NC(=O)Nc1cc(-c2ccc(Cl)c(Cl)c2)sc1C(=O)O	> 25 µg/mL						26%				
CCN(Cc1ccccc1)C(=O)Nc1cc(-c2ccc(Cl)cc2)sc1C(=O)OC	> 25 µg/mL							2%			
CCN(Cc1ccccc1)C(=O)Nc1cc(-c2ccc(Cl)c(Cl)c2)sc1C(=O)O	10 µg/mL (≈ 22.3 µM)	11 µg/mL (≈ 24.5 µM)	8 µg/mL (≈ 17.8 µM)	> 25 µg/mL	22 µM	> 25 µg/mL			60%	4.66	
CCOC(=O)c1c(NC(=O)Nc2ccccc2)sc2c1CCCCCC2 [UREIDOTHIOPHENE]											2%
CCN(C(=O)Nc1cc(-c2ccc(Cl)c(Cl)c2)sc1C(=O)O)c1ccccc1	16 µg/mL (≈ 36.8 µM)				36 µM						
CCN(Cc1ccccc1)C(=O)Nc1cc(-c2ccc(Cl)c(C(F)(F)F)c2)sc1C(=O)O	12 µg/mL (≈ 24.8 µM)	20 µg/mL (≈ 41.4 µM)	5 µg/mL (≈ 10.4 µM)	> 50 µg/mL	21 µM	> 50 µg/mL				4.68	
CCN(Cc1ccccc1)C(=O)Nc1cc(-c2ccc(C(F)(F)F)cc2)sc1C(=O)O	21 µg/mL (≈ 46.8 µM)				51 µM					4.29	
CN(C(=O)Nc1cc(-c2ccc(Cl)c(Cl)c2)sc1C(=O)O)c1ccccc1	9 µg/mL (≈ 21.4 µM)				45 µM						
CCCCN(Cc1ccccc1)C(=O)Nc1cc(-c2ccc(Cl)c(Cl)c2)sc1C(=O)O	> 50 µg/mL	> 50 µg/mL	> 50 µg/mL	> 50 µg/mL	9 µM	> 50 µg/mL					
CCN(Cc1ccccc1)C(=O)Nc1cc(-c2ccc(Cl)cc2)sc1C(=O)O	11 µg/mL (≈ 26.5 µM)				75 µM					4.12	
CCCN(CCc1ccccc1)C(=O)Nc1cc(-c2ccc(Cl)c(Cl)c2)sc1C(=O)O	> 25 µg/mL				12 µM						
CCCCCCNC(=O)Nc1cc(-c2ccc(Cl)c(Cl)c2)sc1C(=O)O	> 25 µg/mL				19 µM						
O=C(Nc1ccccc1)Nc1cc(-c2ccc(Cl)c(Cl)c2)sc1C(=O)O	12 µg/mL (≈ 29.5 µM)	12 µg/mL (≈ 29.5 µM)	6 µg/mL (≈ 14.7 µM)	> 50 µg/mL	25 µM	> 50 µg/mL					
CCN(Cc1ccccc1)C(=O)Nc1cc(-c2ccc(OC(F)(F)F)cc2)sc1C(=O)O	21 µg/mL (≈ 45.2 µM)	20 µg/mL (≈ 43.1 µM)	9 µg/mL (≈ 19.4 µM)	> 100 µg/mL	45 µM	> 100 µg/mL				4.35	
CN(Cc1ccccc1)C(=O)Nc1cc(-c2ccc(Cl)c(Cl)c2)sc1C(=O)O	5 µg/mL (≈ 11.5 µM)						12%				
